One experiment deals with Saccharomyces cerevisiae. Kind of experiment: Antifungal activity against Saccharomyces cerevisiae by bioautographic agar overlay method. The format is functional. In short, it runs like this:
(§1)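 Nutrient agar inoculated with the pure microbial culture was poured over the plates, which were incubated appropriately. Bacterial or fungal growth inhibition was scored by bioautography.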

The subject of experiment [1] is Staphylococcus aureus. Kind of experiment: Antibacterial activity against Staphylococcus aureus at 100 ug/mL by bioautographic agar overlay method. The format is functional, organism-based.
For experiment [2], the system named is Bacillus subtilis. Kind of experiment: Antibacterial activity against Bacillus subtilis at 100 ug/mL by bioautographic agar overlay method. Type of experiment: functional, organism-based.
In experiment [3] the test system is Candida albicans. Kind of experiment: Antifungal activity against Candida albicans at 100 ug/mL by bioautographic agar overlay method. Type of experiment: functional, organism-based.
The next experiment has as its system Pseudomonas aeruginosa. Kind of experiment: Antibacterial activity against Pseudomonas aeruginosa by bioautographic agar overlay method. The format is functional. In short, it runs like this:
as §1

The next experiment concerns Escherichia coli. Kind of experiment: Antibacterial activity against Escherichia coli by bioautographic agar overlay method. Type of experiment: functional. In short, it runs like this:
as §1

The test system of experiment [4] is Bacillus subtilis. Kind of experiment: Antibacterial activity against Bacillus subtilis by bioautographic agar overlay method. Type of experiment: functional. In short, it runs like this: as §1
The subject of experiment [5] is Staphylococcus aureus. Kind of experiment: Antibacterial activity against Staphylococcus aureus by bioautographic agar overlay method. The format is functional. In short, it runs like this:
as §1

Experiment [6] deals with Candida albicans. Kind of experiment: Antifungal activity against Candida albicans by bioautographic agar overlay method.

Values after ≈ are worked out from the molar mass of the structure shown. Active and inactive are the calls of the source. No cut-off for these calls is given here.

In the experiment with Saccharomyces cerevisiae, `CC(C)N1C(=O)C(c2ccccc2)(c2ccccc2)C12C(=O)N(C)c1ccccc12` (stereo unspecified) displayed an MIC of 50 µg/mL (≈ 126 µM). Moreover, the result in the experiment on Staphylococcus aureus [1], with Bacillus subtilis [2] and in the experiment on Candida albicans [3] was inactive.

Consider `Cc1ccc(C2(c3ccc(C)cc3)C(=O)N(C(C)C)C23C(=O)N(C)c2ccccc23)cc1` (stereo unspecified), for which the MIC against Saccharomyces cerevisiae was determined as 50 µg/mL (≈ 118 µM); against Pseudomonas aeruginosa, 50 µg/mL (≈ 118 µM); against Escherichia coli it was 10 µg/mL (≈ 23.6 µM). The result in the experiment on Staphylococcus aureus [1], in the experiment with Bacillus subtilis [2] and with Candida albicans [3] was inactive.

`Cc1ccc(C2(c3ccc(C)cc3)C(=O)N(C(c3ccccc3)c3ccccc3)C23C(=O)N(C)c2ccccc23)cc1` (stereo unspecified) gave an MIC against Saccharomyces cerevisiae of 100 µg/mL (≈ 182 µM). For the same compound, the outcome in the experiment with Staphylococcus aureus [1], in the experiment on Bacillus subtilis [2] and with Candida albicans [3] was inactive.

Regarding `COc1ccc(C2(c3ccc(OC)cc3)C(=O)N(C(C)C)C23C(=O)N(C)c2ccccc23)cc1` (stereo unspecified), the MIC against Saccharomyces cerevisiae turned out to be 50 µg/mL (≈ 110 µM). In addition, the result in the experiment with Staphylococcus aureus [1], with Bacillus subtilis [2] and in the experiment on Candida albicans [3] was inactive.

`CN1C(=O)C2(c3ccccc31)N(C(c1ccccc1)c1ccccc1)C(=O)C2(c1ccccc1)c1ccccc1` (stereo unspecified): the MIC in the experiment on Saccharomyces cerevisiae came out at 10 µg/mL (≈ 19.2 µM). Moreover, the outcome in the experiment on Staphylococcus aureus [1], with Bacillus subtilis [2] and with Candida albicans [3] was inactive.

For the compound `CC(c1ccccc1)N1C(=O)C(c2ccccc2)(c2ccccc2)C12C(=O)N(C)c1ccccc12` (stereo unspecified), the outcome with Staphylococcus aureus [1], in the experiment on Bacillus subtilis [2] and in the experiment on Candida albicans [3] was inactive.

For the compound `Cc1ccc(C2(c3ccc(C)cc3)C(=O)N(C3CCCCC3)C23C(=O)N(C)c2ccccc23)cc1` (stereo unspecified), the result in the experiment on Staphylococcus aureus [1], with Bacillus subtilis [2] and in the experiment with Candida albicans [3] was inactive. In addition, in the experiment with Escherichia coli, the MIC worked out at 100 µg/mL (≈ 215 µM).

Turning to `O=C(N[C@H](CO)[C@H](O)c1ccc([N+](=O)[O-])cc1)C(Cl)Cl` [CHLORAMPHENICOL], the MIC in the experiment with Bacillus subtilis [4], in the experiment on Staphylococcus aureus [5] and in the experiment with Escherichia coli was 0.1 µg/mL (≈ 0.309 µM) throughout.

For `COc1ccc(C2(c3ccc(OC)cc3)C(=O)N(C(c3ccccc3)c3ccccc3)C23C(=O)N(C)c2ccccc23)cc1` (stereo unspecified), the minimal inhibitory concentration (MIC) against Saccharomyces cerevisiae and with Escherichia coli was 50 µg/mL (≈ 86.1 µM) throughout. Also, the result with Staphylococcus aureus [1], in the experiment with Bacillus subtilis [2] and with Candida albicans [3] was inactive.

For the compound `Cc1ccc(C2(c3ccc(C)cc3)C(=O)N(C(C)c3ccccc3)C23C(=O)N(C)c2ccccc23)cc1` (stereo unspecified), the outcome with Staphylococcus aureus [1], in the experiment with Bacillus subtilis [2] and with Candida albicans [3] was inactive.

For the compound `Clc1ccc(COC(Cn2ccnc2)c2ccc(Cl)cc2Cl)c(Cl)c1` (stereo unspecified) [MICONAZOLE], the MIC in the experiment with Candida albicans [6] and against Saccharomyces cerevisiae was 0.1 µg/mL (≈ 0.24 µM) throughout.

As to `CN1C(=O)C2(c3ccccc31)N(C1CCCCC1)C(=O)C2(c1ccccc1)c1ccccc1` (stereo unspecified), the result with Staphylococcus aureus [1], with Bacillus subtilis [2] and in the experiment on Candida albicans [3] was inactive. Also, in the experiment on Escherichia coli, 100 µg/mL (≈ 229 µM) was the least that counted as inhibitory (MIC).

Values taken from ChEMBL document CHEMBL1137692, “Synthesis and antimicrobial activity of new 1-alkyl/cyclohexyl-3,3-diaryl-1'-methylspiro[azetidine-2,3'-indoline]-2',4-diones” (2009).
